The values below come from paper PMC3338355 (Biochemistry, 2011).

Non-standard residues stand in square brackets, D forms with d. No end group written: not given here. pS = N[C@@H](COP(=O)(O)O)C(=O)O

The target of test [1] is T1, Dullard 46–244 (Homo sapiens, UniProt O95476).
T1 sequence (O95476 46-244): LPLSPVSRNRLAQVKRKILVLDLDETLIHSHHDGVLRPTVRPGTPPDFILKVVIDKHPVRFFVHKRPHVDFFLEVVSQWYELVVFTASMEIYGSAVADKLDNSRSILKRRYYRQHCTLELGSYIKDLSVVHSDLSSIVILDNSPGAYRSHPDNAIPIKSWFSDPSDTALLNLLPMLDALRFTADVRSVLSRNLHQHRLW
In words: Biomol Green phosphate reagent. Type of test: biochemical. The note with it: values in parentheses, 25 °C. In a few lines: (§1)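 Dullard residues 46–244 expressed in E. coli and purified to >95% by SDS/PAGE. Substrates were Pro/Thr/Ser-containing phosphoserine nonapeptides representing lipin1 phosphorylation sites. Dephosphorylation was followed as phosphate release under steady-state conditions to derive kcat/Km. The MESG-coupled assay and the molybdate green assay were used as independent read-outs.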

Test [2] addresses T1, Dullard 46–244. In words: MESG-coupled phosphatase assay. Type of test: biochemical. The conditions noted are these: MESG-coupled phosphatase assay (EnzChek E-6646), 25°C. In short, it runs like this:
as §1

A further test concerns dullard. The conditions noted are these: dullard-catalyzed hydrolysis of generic substrate; cited from earlier work.

Turning to PIL[pS]EGASR [S110], at Dullard 46–244 [1], the Km is 700 µM, the kcat came out at 0.28 ± 0.02 s⁻¹ and the kcat/Km came out at 400 M⁻¹ s⁻¹. Also, the kcat/Km at Dullard 46–244 [2] is 650 M⁻¹ s⁻¹.
Turning to `O=[N+]([O-])c1ccc(OP(=O)(O)O)cc1` [pNPP, p-nitrophenyl phosphate], in the test on dullard, the Km is 18000 µM, the kcat is 1 s⁻¹ and the kcat/Km is 56 M⁻¹ s⁻¹.
Regarding DNMNT[pS]EDE [S176], the kcat on Dullard 46–244 [1] is greater than 0.5 s⁻¹.
Regarding SGSRP[pS]TP [S248], on Dullard 46–244 [1], the Km was 700 µM, the kcat came to 0.01 ± 0.002 s⁻¹ and the kcat/Km worked out at 14 M⁻¹ s⁻¹. Further, on Dullard 46–244 [2], the kcat/Km was found to be 750 M⁻¹ s⁻¹.
